Sampled rows, rich in hits. Any-hit rate of the full collection: about 6.4%.
H69AR inhibit – growth inhibitors of human H69AR lung tumor cells | viability, % at 10 µM | actives 6% (n = 85,000) | H69AR lung tumor viability, ATP luminescence, 72 h; active compounds read low;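 active = viability at or below 40%; inactive = viability above 40%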;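 note: multidrug resistant small cell line overexpressing MRP-1 efflux transporter; 100% = mean luminescence of untreated control wells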
Jurkat viability – cytotoxic compounds reducing Jurkat cell viability | Jurkat E6.1 viability, ATP luminescence, 48 h | inhibition, % at 4 µM | AID 463 | actives 1.2% (n = 56,000);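 active = inhibition above the mean inhibition of all tested compounds plus 3 SD, cut at about 28% in these data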
Lung fibro prol – blocks proliferation of human lung fibroblasts; AID 719; actives 1.1% (n = 85,000); viability, % at 10 µM; LL 47 human lung fibroblast viability, ATP luminescence; active compounds read low;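 active = viability at or below 50% in the single dose screen; inactive = viability above 50%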;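 note: compound exposure lasted 72 h before the ATP readout; 100% = median luminescence of untreated cell-only wells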
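Signal: luminescent ATP detection, CellTiter-Glo; assay system: LL 47 human lung fibroblasts; input: 1,150 cells/well; incubation: overnight cell rest, 72 h compound treatment at 37 °C; measure: % viability versus median cells-only luminescence; medium: IMEM growth medium with 15% fetal bovine serum; dosing: compound addition at 0.1% DMSO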
HUVEC inhibit – human endothelial cell proliferation inhibition; HUVEC proliferation, CellTiter-Glo luminescence, 72 h; active compounds read low; viability, % at 10 µM (by protocol); actives 1.1% (n = 86,000); AID 648;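 active = viability at or below 30%; inactive = viability above 30%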;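 note: 100% = median luminescence of DMSO-only cell control wells on each plate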
The depositor's hits bear a star; · = no result given.

SMILES	H69AR inhibit	Jurkat viability	Lung fibro prol	HUVEC inhibit
CCCSc1nc(C)cc(C)c1C(N)=O	93	·	99	95
NS(=O)(=O)c1ccc(CCNC(=O)Nc2ccc(Cl)c(Cl)c2)cc1	19*	·	109	68
CCOC(=O)c1c(COc2ccccc2)oc2ccc(O)cc12	95	45*	96	82
CC(NC(=O)Cc1ccc(F)cc1)C(c1cccs1)N1CCN(C)CC1 (configuration not stated)	78	3	109	102
CC(=O)Oc1ccccc1-c1nc(C)nc(N(C)C(C)=O)n1	95	0	95	102
Cn1c(=O)c2c(nc(NCCO)n2CCc2ccccc2)n(C)c1=O	97	32*	103	109
CC(C)CNc1nc2c(c(=O)n(C)c(=O)n2C)n1Cc1cccc(Br)c1	88	·	96	88
O=C(c1csc2c1CCCC2)N1CCN(c2cccc(C(F)(F)F)c2)CC1	84	·	105	101
O=C1C=C(Nc2ccccc2O)c2ccccc2C1=O	7.9*	·	13*	4.7*
CN(CCCCCCCCC(=O)/C=N/O)Cc1ccccc1	24*	·	96	88
CCOc1ccc(/C(O)=C2\C(=O)C(=O)N(CCOCCO)C2c2ccccc2OC)cc1 (configuration not stated)	107	·	123	106
C/C(=N/NC(=O)c1cccc(C)c1)c1c(O)cc(C)oc1=O	72	·	99	111
Cc1cccc(N2CCN(C(=O)CCCOc3ccccc3)CC2)c1C	89	-5	106	105
Cc1ccc(-c2nn3c(C)nnc3c3ccccc23)cc1S(=O)(=O)N(C)CCO	47	·	79	76
CN(c1ccccc1)S(=O)(=O)c1cc(C(=O)N2CCN(c3ccccn3)CC2)ccc1Cl	71	·	93	82
Cc1ccc2[nH]c(=O)c(CN(CCCN(C)C)C(=O)Nc3ccc(Cl)cc3)cc2c1	3.0*	·	64	62
CC(C)CCNC(=O)C(c1ccncc1)N(Cc1cccs1)C(=O)Cn1nnc(-c2ccc(F)cc2)n1 (configuration not stated)	40*	·	75	88
O=C(c1cccs1)n1nc(-c2ccc(Cl)cc2)nc1NCc1ccco1	77	·	98	95
CCC(c1nnnn1Cc1ccco1)N(CCc1ccccc1)Cc1cc2cc(C)ccc2[nH]c1=O (configuration not stated)	22*	2	88	76
Cc1sc(NC(=O)c2ccco2)c(C(c2cccnc2)N2CCN(C)CC2)c1C (configuration not stated)	84	·	101	97
COc1ccc(-c2nc(NC(=O)C3CCN(c4nc5ccccc5o4)CC3)sc2C)cc1	32*	18	86	59
CN(/N=C/c1cccs1)c1cc(=O)n(C)c(=O)[nH]1	94	·	104	15*
Cc1ccc(OCCN2CCN(C(=O)CCC(=O)Nc3nnc(C(C)C)s3)CC2)cc1	92	55*	95	94
COc1ccc(OC)c(Nc2ncnc3c2cnn3-c2cccc(C)c2)c1	23*	·	61	51
COc1ccc(Br)cc1C1NC(=O)c2c(sc3c2CCN(C)C3)N1 (configuration not stated)	56	5	102	86
SMILES	H69AR inhibit	Jurkat viability	Lung fibro prol	HUVEC inhibit
Cc1ccc(NC(=O)COc2ccccc2CNC(C)(C)CC(C)(C)C)cc1	1.6*	·	35*	33
Cc1ccc(NC(=O)CS(=O)Cc2nc(-c3ccc(C)cc3)oc2C)cc1 (configuration not stated)	94	·	97	106
Cc1ccc(C(=O)Nc2ncc(C)s2)o1	80	·	104	77
Cc1cc(C(=O)CSc2nnc(NCc3ccccc3)s2)c(C)n1C	32*	34*	63	66
Cc1ccc(C(=O)n2nc(-c3ccccc3)nc2NCc2ccco2)cc1	90	·	102	104
CCC(=O)N1c2ccccc2NC2=C(C(=O)CCC2)C1c1ccccc1 (configuration not stated)	93	·	96	91
COc1cc(OC)c(C#N)c(S(=O)(=O)Cc2ccccc2)c1	77	·	92	95
COC(=O)Nc1sc2c(c1C(=O)NCc1ccco1)CCCC2	78	4	93	83
COc1ccc(-c2csc(N(CC3CCCO3)C(=O)c3cccs3)n2)cc1 (configuration not stated)	76	1	99	100
O=[N+]([O-])c1ccc(Oc2cccc(F)c2)c2ccncc12	34*	·	65	62
COc1cc(C(=O)Nc2nc3ccccc3s2)ccc1OCc1c(C)noc1C	19*	·	80	74
Cc1c(O)c(CN2CCCC2)cc2c1oc(=O)c1ccccc12	71	·	102	109
C#CCN1C(=O)C(O)(CC(=O)c2ccc(OC)c(OC)c2)c2ccccc21 (configuration not stated)	41	0	98	102
O=C(CSc1nc2ccccc2nc1SCC(=O)N1CCCCC1)N1CCCCC1	·	-1	·	·
Cc1ccc(-c2nnn(CC(=O)N(Cc3cccs3)C(C(=O)NC3CCCCC3)c3ccco3)n2)o1 (configuration not stated)	19*	·	107	77
Cc1nc(N2CCC3(CC2)OCCO3)c2nnn(Cc3ccccc3F)c2n1	35*	·	96	113
CCN(CC)S(=O)(=O)c1ccc(-c2nnc(SCc3nnc(-c4ccccc4)o3)o2)cc1	20*	1	69	53
COc1ccccc1NC(=O)CC1C(=O)NCCN1C(=O)Nc1ccc(Cl)c(Cl)c1 (configuration not stated)	53	-5	86	15*
COc1ccc(C2=CSC3=C(C(=O)c4cccc(S(=O)(=O)N(C)C)c4)CCN23)cc1	72	·	101	94
c1ccc(CC2CCN(C3=Nc4cccc5cccc3c45)CC2)cc1	26*	·	77	7.2*
COc1ccc(-n2nnnc2S(=O)(=O)CC(=O)N2CCCCC2)cc1	2.0*	23	33*	69
O=C1NCCCC2c3c(cc(Br)c(O)c3Br)OC12N1CCOCC1 (configuration not stated)	100	-10	109	100
NS(=O)(=O)c1cc(C(=O)N2CCc3ccccc32)c(Cl)cc1Cl	67	·	92	106
CC1=C(C(=O)OCc2ccc3c(c2)OCO3)C(c2ccc(Cl)cc2)NC(=O)N1 (configuration not stated)	29*	78*	53	27*
Cc1ccc(NC(=O)CSc2nnc(-c3ccc(S(=O)(=O)N4CCCC4)cc3)o2)cc1C	32*	-4	92	53
SMILES	H69AR inhibit	Jurkat viability	Lung fibro prol	HUVEC inhibit
CCOc1ccc2nc(NC(=O)CSc3nnnn3C3CCCCC3)sc2c1	1.7*	-3	91	79
CC(NC(=O)C(CC(=O)OC(C)(C)C)NC(=O)OC(C)(C)C)C(N)=O (configuration not stated)	88	-2	106	96
c1cn(CCCNc2ncnc3sc4c(c23)CCC4)cn1	89	4	88	90
COc1ccc(OC)c(S(=O)(=O)N2CCCc3ccccc32)c1	81	-1	85	104
Cc1ccsc1/C=C/c1ccc2cccc(O)c2n1	18*	·	45*	62
CCOC(=O)c1ccccc1OCc1cc(/C=N/n2cncn2)ccc1OC	34*	·	99	81
Cc1cc(Nc2nc3ccccc3nc2Cl)n(-c2ccccc2C)n1	17*	·	92	109
CCOc1ccc(S(=O)(=O)Nc2cccc(Cl)c2)cc1	10*	28	·	55

Screening data: PubChem BioAssay, several laboratories
